The results in this text go back to ChEMBL document CHEMBL3352330, “Discovery of azetidine based ene-amides as potent bacterial enoyl ACP reductase (FabI) inhibitors” (Eur J Med Chem, 2014).

Usually inhibition stands for the relative decrease from the control value, in per cent. A higher inhibition goes with a response far below the control. A word on the ED50: it is the midpoint of the dose-response relation. One may read the IC50 as the concentration needed to halve the response being measured. Low values mean inhibition by little substance, high ones a need for much substance. The MIC is the least concentration at which growth counts as inhibited. A low value points to a more susceptible organism. As a reminder, the Tmax is the time at which the peak concentration occurs.

Converted amounts (≈) assume the structure as drawn.

Data set [1] deals with T1, Enoyl-[acyl-carrier-protein] reductase [NADPH] FabI (Staphylococcus aureus) (UniProt Q6GI75).
T1 sequence (whole entry): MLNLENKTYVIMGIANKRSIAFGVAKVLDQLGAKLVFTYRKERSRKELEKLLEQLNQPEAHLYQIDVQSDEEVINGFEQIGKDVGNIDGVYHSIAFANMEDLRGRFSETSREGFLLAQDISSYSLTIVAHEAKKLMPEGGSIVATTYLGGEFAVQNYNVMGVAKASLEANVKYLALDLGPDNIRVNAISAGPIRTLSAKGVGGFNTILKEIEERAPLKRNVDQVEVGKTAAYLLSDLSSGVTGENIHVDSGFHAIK
Kind of data set: Inhibition of Staphylococcus aureus FabI-mediated reduction of enoyl-ACP preincubated at 1 uM for 30 mins measured after 2 hrs by spectrophotometry. An outline of the steps:
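Spectrophotometric FabI assay in 100 mM sodium ADA buffer, pH 6.5. Enzyme (2400 ng/assay) preincubated 30 min with NADH and compound. Reaction started with crotonoyl CoA. After 2 h at room temperature, NADH oxidation read as the fall in absorbance at 340 nm.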

In data set [2] the test system is Staphylococcus aureus. Kind of data set: Antibacterial activity against methicillin-resistant Staphylococcus aureus ATCC 33591 infected in Swiss albino CD-1 mouse compound administered orally bid at 1 hr and 4 hrs post infection. It is filed as functional. The conditions noted are these: ATCC 33591, po.
Data set [3] has as its target T2, Enoyl-[acyl-carrier-protein] reductase [NADPH] FabI (Staphylococcus aureus, UniProt Q6GI75).
T2 sequence (Q6GI75 whole entry): T1 sequence (whole entry)
The data set can be described thus: Inhibition of Staphylococcus aureus FabI-mediated reduction of enoyl-ACP preincubated for 30 mins measured after 2 hrs by spectrophotometry.

Data set [4] concerns Staphylococcus aureus. Kind of data set: Antibacterial activity against methicillin-sensitive Staphylococcus aureus ATCC 29213 after 16 to 20 hrs by broth microdilution method. It is filed as functional. An outline of the steps:
(§1)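 Broth microdilution in MHB, serial two-fold compound dilutions; final inoculum 5 × 10⁵ CFU/mL; broth, compound and organism controls in duplicate; S. aureus ATCC 29213 as quality control strain; incubation 35 °C, 16–20 h, ambient air; growth read by unaided eye with viewing device, end point set against no-antibiotic control wells.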
For orientation: Broth dilution looks for growth in wells or tubes with falling amounts of substance.

For data set [5], the system named is Staphylococcus aureus. Kind of data set: Antibacterial activity against methicillin-resistant Staphylococcus aureus ATCC 33591 after 16 to 20 hrs by broth microdilution method. It is filed as functional. An outline of the steps: as §1
The nature of data set [6]: Tmax in Swiss albino CD-1 mouse at 10 mg/kg, po administered as single dose. It is filed as ADME, organism-based. More on the design: dose 10 mg/kg, route oral. Conditions: in vivo. An outline of the steps:
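Oral gavage, 10 mg/kg single dose, given as a suspension in 0.25% Tween 80 with 0.225% sodium carboxymethyl cellulose. Blood drawn from the retro-orbital plexus into EDTA at set times (sparse sampling, n = 3 per time point). Plasma stored at −20 °C and assayed by LC-MS/MS. Parameters from non-compartmental analysis.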

The test system of data set [7] is Staphylococcus epidermidis. Kind of data set: Antibacterial activity against methicillin-resistant Staphylococcus epidermidis AUCC 704 after 16 to 20 hrs by broth microdilution method. Type of data set: functional. An outline of the steps:
as §1

On to `Cc1c(C2CN(C(=O)/C=C/c3cnc4c(c3)CCC(=O)N4)C2)oc2ccccc12`, for which the inhibition in data set [1] worked out at 96%. In the data set with Staphylococcus aureus [2], this molecule showed a median effective dose (ED50) of 0.9 mg/kg. In data set [3], this molecule came in with a concentration for half-maximal inhibition (IC50) of 141 nM. The MIC stood at 0.06 µg/mL (≈ 0.155 µM) in the data set on Staphylococcus aureus [4], 0.06 µg/mL (≈ 0.155 µM) in the data set with Staphylococcus aureus [5] and 0.5 µg/mL (≈ 1.29 µM) in data set [7]. In addition, the Tmax in data set [6] was determined as 2 h.
Regarding `CC(=O)NC[C@H]1CN(c2ccc(N3CCOCC3)c(F)c2)C(=O)O1` [LINEZOLID], the ED50 in the data set with Staphylococcus aureus [2] amounted to 2.8 mg/kg.
